ChEMBL document CHEMBL4765238, “Structure-Based Discovery and Optimization of Benzo[ d]isoxazole Derivatives as Potent and Selective BET Inhibitors for Potential Treatment of Castration-Resistant Prostate Cancer (CRPC)” (J Med Chem, 2018)
pIC50: −log10 of the molar value.

Tests used:
[1] = target: T1, Bromodomain-containing protein 4 (Homo sapiens, UniProt O60885); experiment: Binding affinity to human recombinant His6-tagged BRD4 bromodomain 1 (N44 to E168 residues) expressed in Escherichia coli BL21 (DE3) cells assessed as change in melting temperature at 200 uM incubated for 30 mins by SYPRO orange dye based thermal shift assay
Outline: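 Thermal shift assay measuring change in melting temperature of each isolated bromodomain module in the presence of compound versus without.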

[2] = target: T1, Bromodomain-containing protein 4; experiment: Inhibition of HYSGRGK(Ac)GGK(Ac)GLGK(Ac)GGAK(Ac)RHRK(Biotin)-OH binding to recombinant human His6-tagged BRD4 bromodomain 1 (N44 to E168 residues) expressed in Escherichia coli BL21 (DE3) cells measured after 2 hrs by Alphascreen assay
[3] = target: T1, Bromodomain-containing protein 4; experiment: Inhibition of BRD4 bromodomain 1 (unknown origin) by fluorescence polarization assay
LNCaP C4-2B = experiment: Antiproliferative activity against AR-positive human C4-2B cells assessed as reduction in cell viability incubated for 96 hrs by cell-titer glo assay; type: functional, cell-based
Outline: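 Prostate cancer cells treated across a concentration range; viability read by CellTiter-Glo luminescence; experiments in triplicate; IC50 derived from the dose–response curves.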

VCaP = experiment: cells; conditions: Homo sapiens, 144 h, read-out: INH

Structure (SMILES)	ΔTm [1]	pIC50 [2]	pIC50 [3]	pIC50 (LNCaP C4-2B)	inhibition at 33 µM (VCaP)
CCCS(=O)(=O)Nc1cc2c(C)noc2cc1C	4.5 °C	5.61	–	–	–
Cc1noc2ccc(-c3nc4ccc(N5CCOCC5)cc4n3Cc3ccccc3)cc12	6 °C	5.78	–	–	–
COc1ccc(Br)cc1S(=O)(=O)Nc1cc2c(C)noc2cc1C	7.5 °C	6.21	–	–	–
Cc1cc2onc(C)c2cc1NS(=O)(=O)c1c(Cl)cccc1Cl	1.1 °C	< 4.70	–	–	–
Cc1noc2c(Br)cc(-c3nc4ccc(N5CCOCC5)cc4n3CC3CC3)cc12	6 °C	5.63	–	–	–
COc1ccccc1S(=O)(=O)Nc1cc2c(C)noc2cc1C	6.6 °C	6.08	–	–	–
CCCn1c(-c2cc(Br)c3onc(C)c3c2)nc2ccc(N3CCOCC3)cc21	6.2 °C	5.74	–	–	–
CCCCn1c(-c2ccc3onc(C)c3c2)nc2ccc(N3CCOCC3)cc21	5.9 °C	5.94	–	–	–
Cc1cc2onc(C)c2cc1NS(=O)(=O)C1CCCC1	5 °C	5.52	–	–	–
CCCn1c(-c2ccc3onc(C)c3c2)nc2ccc(N3CCOCC3)cc21	6.5 °C	5.86	–	–	–
COc1ccc(S(=O)(=O)Nc2cc3c(C)noc3cc2C)cc1	1.5 °C	< 4.70	–	–	–
CCCCS(=O)(=O)Nc1cc2c(C)noc2cc1C	5 °C	5.59	–	–	–
COc1ccc(Br)cc1S(=O)(=O)Nc1cc2c(C)noc2cc1O	9.2 °C	6.64	–	–	–
Cc1cc2onc(C)c2cc1NS(=O)(=O)c1cc(Cl)ccc1Cl	5 °C	5.63	–	–	–
Cc1cc2onc(C)c2cc1NS(=O)(=O)c1ccccc1C(=O)O	3.8 °C	5.24	–	–	–
COc1cc2onc(C)c2cc1NS(=O)(=O)c1cc(Cl)ccc1Cl	7.3 °C	6.36	–	–	–
COc1ccc(Br)cc1S(=O)(=O)Nc1cc2c(C)noc2cc1OCC(=O)NCCN1CCOCC1	4.8 °C	5.64	–	–	–
COc1ccc(Br)cc1S(=O)(=O)Nc1cc2c(C)noc2cc1OCC(=O)O	6.2 °C	6.24	–	–	–
COC(=O)c1ccccc1S(=O)(=O)Nc1cc2c(C)noc2cc1C	3 °C	5.16	–	–	–
CCNC(=O)COc1cc2onc(C)c2cc1NS(=O)(=O)c1cc(Br)ccc1OC	5.1 °C	5.80	–	–	–
Cc1cc2onc(C)c2cc1NS(=O)(=O)c1cccc(Cl)c1Cl	4 °C	5.45	–	–	–
COc1cc2onc(C)c2cc1NS(=O)(=O)c1cc(Cl)ccc1OC	8.7 °C	6.80	–	–	–
COc1ccc(OC)c(S(=O)(=O)Nc2cc3c(C)noc3cc2C)c1	2 °C	4.97	–	–	–
COc1ccc(Br)cc1S(=O)(=O)Nc1cc2c(C)noc2cc1OCC(=O)NCCNC(C)=O	5.4 °C	6.12	–	–	–

Structure (SMILES)	ΔTm [1]	pIC50 [2]	pIC50 [3]	pIC50 (LNCaP C4-2B)	inhibition at 33 µM (VCaP)
CCC(C)n1c(-c2ccc3onc(C)c3c2)nc2ccc(N3CCOCC3)cc21 (stereo not drawn)	4.8 °C	5.44	–	–	–
Cc1cc2onc(C)c2cc1NS(=O)(=O)c1ccccc1Br	4.4 °C	5.74	–	–	–
CCOc1cc2onc(C)c2cc1NS(=O)(=O)c1cc(Br)ccc1OC	9.2 °C	6.82	–	–	–
Cc1noc2ccc(-c3nc4ccc(N5CCOCC5)cc4n3CC3CCCCC3)cc12	5.4 °C	6.74	–	–	–
Cc1cc2onc(C)c2cc1NS(=O)(=O)c1ccc([N+](=O)[O-])cc1	0.5 °C	< 4.70	–	–	–
Cc1noc2ccc(-c3nc4ccc(N5CCOCC5)cc4n3CC3CC3)cc12	6.5 °C	5.85	–	–	–
COc1cc2onc(C)c2cc1NS(=O)(=O)c1cc(C)ccc1OC	7.8 °C	6.33	–	–	–
Cc1cc2onc(C)c2cc1NS(=O)(=O)c1ccccc1	2 °C	5.30	–	–	–
CCOC(=O)C[C@@H]1N=C(c2ccc(Cl)cc2)c2cc(OC)ccc2-n2c(C)nnc21	–	–	6.20	–	–
COCCn1c(-c2ccc3onc(C)c3c2)nc2ccc(N3CCOCC3)cc21	5 °C	5.35	–	–	–
CCCOc1cc2onc(C)c2cc1NS(=O)(=O)c1cc(Br)ccc1OC	6 °C	6.38	–	–	–
COc1ccc(C)cc1S(=O)(=O)Nc1cc2c(C)noc2cc1C	4.6 °C	5.67	–	–	–
CCCCn1c(-c2cc(Br)c3onc(C)c3c2)nc2ccc(N3CCOCC3)cc21	7.2 °C	6.28	–	–	–
CNC(=O)c1ccc(N2C(=S)N(c3ccc(C#N)c(C(F)(F)F)c3)C(=O)C2(C)C)cc1F [ENZALUTAMIDE]	–	–	–	4.75	50%
Cc1cc2onc(C)c2cc1NS(=O)(=O)c1ccc(Cl)cc1	1 °C	< 4.70	–	–	–
Cc1noc2c(Br)cc(-c3nc4ccc(N5CCOC[C@@H]5C)cc4n3CC3CCCCC3)cc12	7.2 °C	6.49	–	–	–
COc1ccc(Cl)cc1S(=O)(=O)Nc1cc2c(C)noc2cc1C	6.5 °C	5.98	–	–	–
Cc1cc2onc(C)c2cc1NS(=O)(=O)c1ccc(F)cc1	2 °C	5.01	–	–	–
CCS(=O)(=O)Nc1cc2c(C)noc2cc1C	3 °C	5.28	–	–	–
Cc1cc2onc(C)c2cc1NS(=O)(=O)C1CCCCC1	4.5 °C	5.65	–	–	–
COc1cc2onc(C)c2cc1NS(=O)(=O)c1ccccc1Cl	7.8 °C	6.66	–	–	–
Cc1cc2onc(C)c2cc1NS(=O)(=O)c1ccccc1Cl	5.2 °C	5.80	–	–	–
COCCn1c(-c2cc(Br)c3onc(C)c3c2)nc2ccc(N3CCOCC3)cc21	4.5 °C	< 4.70	–	–	–
